Data: ChEMBL document CHEMBL2413042, “Design, synthesis and evaluation of dialkyl 4-(benzo[d][1,3]dioxol-6-yl)-1,4-dihydro-2,6-dimethyl-1-substituted pyridine-3,5-dicarboxylates as potential anticonvulsants and their molecular properties prediction” (Eur J Med Chem, 2013)
In brackets after ≈: the same amount, converted by molar mass. Activity calls are given as the source filed them. No cut-off for these calls is given here.

Tests used:
[1] = test system: Rattus norvegicus; assay: Anticonvulsant activity in Wistar albino rat assessed as protection against subcutaneous pentylenetetrazole-induced mortality at 50 mg/kg, po administered 1 hr prior to pentylenetetrazole challenge measured for 300 secs relative to control; type: functional
How it was run: (§1)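 Male Wistar albino rats, six per group. Test agents were given orally as suspensions in 0.5% sodium carboxymethylcellulose; the reference was given i.p.; the vehicle group served as control. Pentylenetetrazole 80 mg/kg was given s.c. 1 h later. Onset of clonic convulsions and protection against mortality were recorded, with a 300 sec maximum latency. Mean±SEM; one-way ANOVA with Dunnett's test.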

[2] = test system: Radical scavenging activity; assay: Antioxidant activity assessed as DPPH free radical scavenging activity under dark condition after 30 mins; type: functional
How it was run: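 Test compound in ethanol (10, 50, 100, 250, 500 μg/ml solutions) was added to 0.004% DPPH in methanol. The mixture was kept in the dark for 30 min and absorbance was read at 517 nm. Percent radical inhibition was calculated, with ascorbic acid as reference, and IC50 was derived.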

[3] = test system: Rattus norvegicus; assay: Anticonvulsant activity in Wistar albino rat assessed as time of onset of subcutaneous pentylenetetrazole-induced clonic convulsion at 50 mg/kg, po administered 1 hr prior to pentylenetetrazole challenge measured for 300 secs (reference value: 83 +/- 4 secs); type: functional
[4] = test system: Rattus norvegicus; assay: Anticonvulsant activity in Wistar albino rat assessed as protection against maximum electric shock-induced hind limb tonic extension at 50 mg/kg, po administered 1 hr followed by maximum electric shock induction relative to control; type: functional, Hindlimb
How it was run: (§2)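 Male Wistar albino rats, six per group, were given test compound orally as a suspension in 0.5% sodium carboxymethylcellulose. Controls received vehicle; phenytoin 30 mg/kg was given orally. One hour after dosing, 150 mA was applied for 0.2 sec through corneal electrodes. Duration of hind limb tonic extension was recorded. Values are mean±SEM; ANOVA with Dunnett's test vs control.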

[5] = test system: Rattus norvegicus; assay: Anticonvulsant activity in Wistar albino rat assessed as protection against maximum electric shock-induced hind limb tonic extension administered 1 hr followed by maximum electric shock induction; type: functional, organism-based; conditions: Hindlimb; how it was run: as §2
[6] = test system: Rattus norvegicus; assay: Anticonvulsant activity in Wistar albino rat assessed as protection against subcutaneous pentylenetetrazole-induced mortality at 30 mg/kg administered 1 hr prior to pentylenetetrazole challenge measured for 300 secs relative to control; type: functional
[7] = test system: Rattus norvegicus; assay: Anticonvulsant activity in Wistar albino rat assessed as time of onset of subcutaneous pentylenetetrazole-induced clonic convulsion at 30 mg/kg administered 1 hr prior to pentylenetetrazole challenge measured for 300 secs (reference value: 83 +/- 4 secs); type: functional
[8] = test system: Rattus norvegicus; assay: Anticonvulsant activity in Wistar albino rat assessed as protection against maximum electric shock-induced hind limb tonic extension at 30 mg/kg administered 1 hr followed by maximum electric shock induction relative to control; type: functional, Hindlimb
How it was run: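 Male Wistar albino rats, six per group, dosed orally as a suspension in 0.5% sodium carboxymethylcellulose, with a vehicle control group. One hour later, 150 mA for 0.2 sec was applied through corneal electrodes. Duration of hind limb tonic extension was recorded, and abolition or reduction of extension was scored against control. Mean±SEM; one-way ANOVA with Dunnett's test.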

[9] = test system: Mus musculus; assay: Antinociceptive activity in Swiss albino mouse assessed as reduction of capsaicin-induced flinching at 10 mg/kg, po administered 1 hr followed by capsaicin challenge; type: functional; parameters: scale not given: the % may be the effect or the level left
How it was run: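 Male Swiss mice (18-22 g), six per group, were dosed by oral gavage with compound in 0.5% sodium carboxymethylcellulose. One hour later, capsaicin (1 nmol/paw, 20 μl) was injected intraplantar into the right hind paw. Flinches of the injected paw were counted for 5 min. Values are mean±SEM; ANOVA with Dunnett's test vs vehicle control.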

[10] = test system: Rattus norvegicus; assay: Anticonvulsant activity in Wistar albino rat assessed as protection against subcutaneous pentylenetetrazole-induced mortality at 25 mg/kg, po administered 1 hr prior to pentylenetetrazole challenge measured for 300 secs relative to control; type: functional; how it was run: as §1
[11] = test system: Rattus norvegicus; assay: Anticonvulsant activity in po dosed Wistar albino rat assessed as protection against subcutaneous pentylenetetrazole-induced mortality administered 1 hr prior to pentylenetetrazole challenge measured for 300 secs; type: functional, organism-based
[12] = test system: Rattus norvegicus; assay: Anticonvulsant activity in Wistar albino rat assessed as protection against maximum electric shock-induced hind limb tonic extension at 25 mg/kg, po administered 1 hr followed by maximum electric shock induction relative to control; type: functional, Hindlimb; how it was run: as §2
[13] = test system: Rattus norvegicus; assay: Anticonvulsant activity in po dosed Wistar albino rat assessed as protection against maximum electric shock-induced hind limb tonic extension administered 1 hr followed by maximum electric shock induction; type: functional, organism-based; conditions: Hindlimb; how it was run: as §2
[14] = test system: Rattus norvegicus; assay: Anticonvulsant activity in Wistar albino rat assessed as protection against subcutaneous pentylenetetrazole-induced mortality at 100 mg/kg, po administered 1 hr prior to pentylenetetrazole challenge measured for 300 secs relative to control; type: functional; how it was run: as §1
[15] = test system: Rattus norvegicus; assay: Anticonvulsant activity in Wistar albino rat assessed as protection against maximum electric shock-induced hind limb tonic extension at 100 mg/kg, po administered 1 hr followed by maximum electric shock induction relative to control; type: functional, Hindlimb; how it was run: as §2
[16] = test system: Rattus norvegicus; assay: Anticonvulsant activity in Wistar albino rat assessed as time of onset of subcutaneous pentylenetetrazole-induced clonic convulsion at 100 mg/kg, po administered 1 hr prior to pentylenetetrazole challenge measured for 300 secs (reference value: 83 +/- 3.8 secs); type: functional
[17] = test system: Rattus norvegicus; assay: Anticonvulsant activity in po dosed Wistar albino rat assessed as inhibition of subcutaneous pentylenetetrazole-induced seizure administered 1 hr prior to pentylenetetrazole challenge measured for 300 secs; type: functional, organism-based
[18] = test system: Rattus norvegicus; assay: Anticonvulsant activity in Wistar albino rat assessed as time of onset of subcutaneous pentylenetetrazole-induced clonic convulsion at 25 mg/kg, po administered 1 hr prior to pentylenetetrazole challenge measured for 300 secs (reference value: 83 +/- 3.8 secs); type: functional
[19] = test system: Rattus norvegicus; assay: Anticonvulsant activity in Wistar albino rat assessed as protection against maximum electric shock-induced hind limb tonic extension at 30 mg/kg, po administered 1 hr followed by maximum electric shock induction relative to control; type: functional, Hindlimb; how it was run: as §2
[20] = test system: Rattus norvegicus; assay: Anticonvulsant activity in Wistar albino rat assessed as time of onset of subcutaneous pentylenetetrazole-induced clonic convulsion at 5 mg/kg, ip administered 1 hr prior to pentylenetetrazole challenge measured for 300 secs (reference value: 83 +/- 4 secs); type: functional; how it was run: as §1

## CCOC(=O)C1=C(C)NC(C)=C(C(=O)OC)C1c1ccc2c(c1)OCO2 (stereo not given)
[1]
  Activity: 33.3%
[2]
  IC50: 467 µg/mL (≈ 1300 µM)
[3]
  Time: 233 s
[4]
  Activity: 28.5%

## COC(=O)C1=C(C)NC(C)=C(C(=O)OC(C)C)C1c1cccc2nonc12 (stereo not given)
[5]
  Activity: Active

## CCOC(=O)C1=C(C)N(c2cccc([N+](=O)[O-])c2)C(C)=C(C(=O)OC)C1c1ccc2c(c1)OCO2 (stereo not given)
[1]
  Activity: 0%
[2]
  IC50: 386 µg/mL (≈ 803 µM)
[3]
  Time: 136 s
[4]
  Activity: 28.5%

## COC(=O)C1=C(C)NC(C)=C(C(=O)OC)C1c1ccccc1[N+](=O)[O-] [NIFEDIPINE]
[6]
  Activity: 33.3%
[7]
  Time: 215 s
[8]
  Activity: 66.6%

## CCOC(=O)C1=C(C)N(c2ccccc2[N+](=O)[O-])C(C)=C(C(=O)OCC)C1c1ccc2c(c1)OCO2
[1]
  Activity: 66.6%
[2]
  IC50: 874 µg/mL (≈ 1770 µM)
[3]
  Time: 293 s
[4]
  Activity: 60.3%

## COC(=O)C1=C(C)N(c2ccc([N+](=O)[O-])cc2)C(C)=C(C(=O)OC)C1c1ccc2c(c1)OCO2
[1]
  Activity: 0%
[2]
  IC50: 1289 µg/mL (≈ 2760 µM)
[3]
  Time: 93 s
[4]
  Activity: 7.9%

## COC(=O)C1=C(C)NC(C)=C(C(=O)OC)C1c1ccc2c(c1)OCO2
[1]
  Activity: 0%
[9]
  Activity: 21%
[2]
  IC50: 604 µg/mL (≈ 1750 µM)
[3]
  Time: 200 s
[4]
  Activity: 27%

## CCOC(=O)C1=C(C)NC(C)=C(C(=O)OCC)C1c1ccc2c(c1)OCO2
[1]
  Activity: 100%
[9]
  Activity: 8%
[10]
  Activity: 100%
[11]
  Activity: Dose-dependent effect
[12]
  Activity: 41.6%
[13]
  Activity: Dose-dependent effect
[14]
  Activity: 0%
[2]
  IC50: 375 µg/mL (≈ 1000 µM)
[15]
  Activity: 72%
[16]
  Time: >300 s
[17]
  inhibition: Dose-dependent effect
[18]
  Time: 194 s
[3]
  Time: >300 s
[4]
  Activity: 59%

## O=C1O[C@H]([C@@H](O)CO)C(O)=C1O [ASCORBIC ACID]
[2]
  IC50: 32 µg/mL (≈ 182 µM)

## CCOC(=O)C1=C(C)N(c2ccccc2[N+](=O)[O-])C(C)=C(C(=O)OC)C1c1ccc2c(c1)OCO2 (stereo not given)
[1]
  Activity: 33.3%
[2]
  IC50: 933 µg/mL (≈ 1940 µM)
[3]
  Time: 251 s
[4]
  Activity: 44.5%

## CCOC(=O)C1=C(C)N(c2ccc([N+](=O)[O-])cc2)C(C)=C(C(=O)OC)C1c1ccc2c(c1)OCO2 (stereo not given)
[1]
  Activity: 33.3%
[9]
  Activity: 4%
[2]
  IC50: 854 µg/mL (≈ 1780 µM)
[3]
  Time: 225 s
[4]
  Activity: 31.7%

## CCOC(=O)C1=C(C)N(c2ccccc2)C(C)=C(C(=O)OCC)C1c1ccc2c(c1)OCO2
[1]
  Activity: 66.6%
[2]
  IC50: 443 µg/mL (≈ 986 µM)
[3]
  Time: 275 s
[4]
  Activity: 46%

## COC(=O)C1=C(C)N(c2ccccc2[N+](=O)[O-])C(C)=C(C(=O)OC)C1c1ccc2c(c1)OCO2
[1]
  Activity: 0%
[2]
  IC50: 2354 µg/mL (≈ 5050 µM)
[3]
  Time: 174 s
[4]
  Activity: 33.3%

## O=C1NC(=O)C(c2ccccc2)(c2ccccc2)N1 [PHENYTOIN]
[19]
  Activity: 69.8%

## CN1C(=O)CN=C(c2ccccc2)c2cc(Cl)ccc21 [DIAZEPAM]
[20]
  Time: 262 s

## CCOC(=O)C1=C(C)N(c2cccc([N+](=O)[O-])c2)C(C)=C(C(=O)OCC)C1c1ccc2c(c1)OCO2
[1]
  Activity: 33.3%
[2]
  IC50: 363 µg/mL (≈ 734 µM)
[3]
  Time: 250 s
[4]
  Activity: 49.2%

## CCOC(=O)C1=C(C)N(c2ccc([N+](=O)[O-])cc2)C(C)=C(C(=O)OCC)C1c1ccc2c(c1)OCO2
[1]
  Activity: 66.6%
[2]
  IC50: 597 µg/mL (≈ 1210 µM)
[3]
  Time: 237 s
[4]
  Activity: 46%

## COC(=O)C1=C(C)N(c2cccc([N+](=O)[O-])c2)C(C)=C(C(=O)OC)C1c1ccc2c(c1)OCO2
[1]
  Activity: 0%
[2]
  IC50: 521 µg/mL (≈ 1120 µM)
[3]
  Time: 138 s
[4]
  Activity: 11.1%

## CCOC(=O)C1=C(C)N(c2ccccc2)C(C)=C(C(=O)OC)C1c1ccc2c(c1)OCO2 (stereo not given)
[1]
  Activity: 0%
[2]
  IC50: 740 µg/mL (≈ 1700 µM)
[3]
  Time: 221 s
[4]
  Activity: 41.2%

## COC(=O)C1=C(C)N(c2ccccc2)C(C)=C(C(=O)OC)C1c1ccc2c(c1)OCO2
[1]
  Activity: 0%
[9]
  Activity: 0%
[2]
  IC50: 542 µg/mL (≈ 1290 µM)
[3]
  Time: 200 s
[4]
  Activity: 41.2%
